Experimental data taken from ChEMBL document CHEMBL4346690, “Structure-activity relationship studies of (E)-3,4-dihydroxystyryl alkyl sulfones as novel neuroprotective agents based on improved antioxidant, anti-inflammatory activities and BBB permeability” (Eur J Med Chem, 2019).
Activity calls are given as the source filed them. The calls are words filed in the database; no cut-off is given here.

How the values were obtained:
[1] = Antioxidant activity assessed as DPPH radical scavenging activity after 1 hr by […]; format: functional
In short: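 DPPH (0.2 mM) in ethanol mixed with sample, kept 1 h at room temperature, absorbance read at 517 nm. Scavenging % = [1−(Ac−Ab)/A0]×100, where Ab is the sample in ethanol without DPPH and A0 is the ethanol+DPPH control. EC50 reported; vitamin C used as reference antioxidant; mean ± SD, n = 3.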

[2] = Cytotoxicity against […] BV2 cells assessed as cell viability at 0.625 to 40 uM after 24 hrs by MTS assay; format: cell-based; details: read-out: Activity
In short: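 Viability of BV2 cells read by MTS under the NO-assay conditions: 3 h compound (0.625–40 µM) pretreatment followed by LPS 100 ng mL−1 for 24 h.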

[3] = system: PC-12; experiment: Neuroprotection activity in rat PC12 cells assessed as reduction in 6-OHDA-induced cell damages at 10 uM preincubated for 3 hrs followed by H2O2 addition and measured after 24 hrs by MTT assay relative to control; format: functional, cell-based; details: in the assay text read “6-OHDA addition” for “H2O2 addition”
In short: (§1)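 PC12 cells plated at 2 × 10^5 cells mL−1 for 1 day, pretreated 3 h with compounds at 2.5, 5 or 10 µM, then 6-OHDA (final 250 µM) added for 24 h. Viability by MTT, absorbance 570 nm; untreated cells = 100%; mean ± SD, n = 3.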

[4] = Cytotoxicity against […] BV2 cells assessed as cell viability at 100 uM after 24 hrs by MTT assay; format: cell-based; details: read-out: Activity
In short: (§2)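 Cells kept in high-glucose DMEM with 10% FBS and 1% PS at 37 °C, 5% CO2. Plated 1 day, then compounds for 24 h; viability by MTT at 100 µM as ODtreated/ODcontrol × 100%, untreated = 100%. Mean ± SD, n = 3.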

[5] = Cytotoxicity against rat PC12 cells assessed as cell viability at 100 uM after 24 hrs by MTT assay; format: cell-based, PC-12; details: read-out: Activity; in short: as §2
[6] = Anti-neuroinflammatory activity in […] BV2 cells assessed as reduction in LPS-induced NO production preincubated for 3 hrs followed by LPS stimulation for 24 hrs by Griess assay; format: functional, cell-based; details: BV-2
In short: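 BV2 microglia seeded 3 × 10^5 cells mL−1 for 1 day; compounds in medium added for 3 h, then LPS (final 100 ng mL−1) for a further 24 h. Supernatant mixed with Griess reagent, absorbance at 540 nm. Inhibition % from NO release of LPS-only, unstimulated and compound+LPS wells; IC50 reported; mean ± SD, n = 3.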

[7] = system: PC-12; experiment: Neuroprotection activity in rat PC12 cells assessed as reduction in H2O2-induced cell death preincubated for 3 hrs followed by H2O2 addition and measured after 3 hrs by MTS assay; format: functional, cell-based
In short: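 PC12 cells plated at 2 × 10^5 cells mL−1 for 1 day, pretreated 3 h with compounds, then H2O2 (final 400 µM) for 3 h. Viability by MTS at 490 nm relative to untreated cells (100%); single-concentration tests at 2.5, 5, 10 µM and IC50 values; mean ± SD, n = 3.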

[8] = system: PC-12; experiment: Neuroprotection activity in rat PC12 cells assessed as reduction in 6-OHDA-induced cell damages at 2.5 uM preincubated for 3 hrs followed by H2O2 addition and measured after 24 hrs by MTT assay relative to control; format: functional, cell-based; details: in the assay text read “6-OHDA addition” for “H2O2 addition”; in short: as §1

| Compound | EC50 [1] [µM] | viability at 24 h, up to 40 µM [2] [%] | Activity [3] | viability at 24 h, 100 µM [4] [%] | viability at 24 h, 100 µM [5] [%] | IC50 [6] [µM] | IC50 [7] [µM] | Activity [8] |
| --- | --- | --- | --- | --- | --- | --- | --- | --- |
| O=S(=O)(/C=C/c1ccc(O)c(O)c1)CCC1CCCCC1 | 9.8 | > 90 | Active | 62.6 | 94.9 | 11.3 | 2 | Active |
| CCCCCCCCCS(=O)(=O)/C=C/c1ccc(O)c(O)c1 | 7.7 | > 90 | Active | 66.6 | 70.6 | 7.4 | 1.93 | Active |
| O=S(=O)(/C=C/c1ccc(O)c(O)c1)CC1CC1 | 10.5 | > 90 | inactive | 87.8 | 92.9 | 33.5 | 6.61 |  |
| O=S(=O)(/C=C/c1ccc(O)c(O)c1)CCCCCCCCCCCO | 22.6 | > 90 | Active | 50.4 | 100 | 13.3 | 24.1 | Active |
| O=S(=O)(/C=C/c1ccc(O)c(O)c1)CCCCCCCCCO | 7.5 | > 90 | Active | 54.4 | 95.2 | 11 | 7.91 | Active |
| CCCCCCCCCCCS(=O)(=O)/C=C/c1ccc(O)c(O)c1 | 11.4 | > 90 | Active | 23.2 | 52.1 | 6.9 | 2.34 | Active |
| CCCCCCCCCCS(=O)(=O)/C=C/c1ccc(O)c(O)c1 | 6.8 | > 90 | Active | 34.1 | 59.7 | 7.3 | 2.21 | Active |
| O=S(=O)(/C=C/c1ccc(O)c(O)c1)CCCCCCCCO | 6.7 | > 90 | Active | 49.5 | 87.3 | 12.2 | 7.91 | Active |
| O=S(=O)(/C=C/c1ccc(O)c(O)c1)CC1CCCC1 | 9.4 | > 90 | Active | 72.7 | 85.4 | 15.8 | 2.19 | Active |
| CCCCCCCCCCCCS(=O)(=O)/C=C/c1ccc(O)c(O)c1 | 8.5 | > 90 | Active | 25.2 | 28.2 | 6.6 | 2.27 | Active |
| O=S(=O)(/C=C/c1ccc(O)c(O)c1)CC1CCC1 | 8.8 | > 90 | Active | 83.8 | 80.2 | 20.8 | 4.81 |  |
| CCCCCCCCS(=O)(=O)/C=C/c1ccc(O)c(O)c1 | 6.4 | > 90 | Active | 63.6 | 73.6 | 7.6 | 1.45 | Active |
| O=S(=O)(/C=C/c1ccc(O)c(O)c1)CC1CCCCO1 (stereo unspecified) | 10.8 | > 90 | Active | 78.8 | 88.3 | 6.9 | 3.34 |  |
| O=S(=O)(/C=C/c1ccc(O)c(O)c1)CCCCCCCO | 5.9 | > 90 | Active | 72 | 91.8 | 14.3 | 9.91 | Active |
| O=S(=O)(/C=C/c1ccc(O)c(O)c1)CCC1CCCC1 | 6.8 | > 90 | Active | 76.6 | 77.7 | 2.5 | 1.96 | Active |
| O=S(=O)(/C=C/c1ccc(O)c(O)c1)CC1CCCO1 (stereo unspecified) | 10.5 | > 90 | inactive | 93.9 | 98 | 54.6 | 27.1 |  |
| CC(C)(C)OC(=O)N1CCCC1CS(=O)(=O)/C=C/c1ccc(O)c(O)c1 (stereo unspecified) | 7.1 | > 90 | inactive | 68.7 | 52.5 | 7 | 7.2 |  |
| O=S(=O)(/C=C/c1ccc(O)c(O)c1)CC1CCCN1 (stereo unspecified) | 13.8 | > 90 |  | 76.4 | 55.9 | 103 |  |  |
| CCCCCCCS(=O)(=O)/C=C/c1ccc(O)c(O)c1 | 7.1 | > 90 | Active | 52.5 | 85.7 | 8.5 | 1.33 | Active |
| O=C(/C=C/c1ccc(O)c(O)c1)OCCc1ccccc1 [CAFFEIC ACID PHENETHYL ESTER] | 14.6 | > 90 | Active | 69.3 | 85.1 | 6 | 2 |  |
